Measured values taken from PMC5198934 (Saudi Journal of Biological Sciences, 2015).
In brackets after ≈: the same amount, converted by molar mass.

How the values were obtained:
[1] = DPPH radical scavenging assay; conditions: 30 min, absorbance at 517 nm, triplicate, mean ± SD
Method in brief: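 DPPH dissolved in methanol (180 µL) mixed with 20 µL methanolic compound solutions at 0.1, 1, 10 and 100 μg/mL. Mixture shaken, held 30 min at room temperature in dark, A517. Controls: methanol blank, ascorbic acid positive. Triplicate. % scavenging = (A blank − A test)/A blank × 100; IC50 from concentration–scavenging plot.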

[2] = ABTS radical scavenging assay; conditions: 10 min, absorbance at 734 nm, triplicate, mean ± SD
Method in brief: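 ABTS•+ formed from 7 mM ABTS in water plus 2.45 mM potassium persulfate, kept dark at room temperature 12–16 h, then diluted in methanol to A734 0.70 ± 0.02 at 30 °C. Methanolic compound dilutions (20 µL) added to 180 µL radical, 10 min in dark, A734. Controls: methanol blank, ascorbic acid reference. Fresh radical each run. Triplicate. % scavenging versus blank gives IC50.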

FRAP assay = conditions: for FRAP (10 μg/mL): absorbance at 593 nm, 30 min, triplicate
Method in brief: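 Working reagent: 300 mM acetate buffer pH 3.6, 10 mM TPTZ in 40 mM HCl, and 20 mM FeCl3·6H2O, mixed 10:1:1 and warmed to 37 °C. Methanolic samples reacted 30 min. Ascorbic acid in water used as standard, methanol as blank. Fe²⁺–TPTZ complex read at 593 nm. Triplicate, mean reported.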

Hela cancer cell = test: SRB anticancer assay, Hela cells; type: cell-based, Human
Method in brief: (§1)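 HeLa cells were grown in DMEM; CaSki and MDCK in RPMI-1640. All media had 10% FBS and 1% antibiotic–antimycotic, at 37 °C, 5% CO2. Cells seeded at 5×10^3/well overnight, triplicate, then given four concentrations for 48 h. Untreated cells served as control. SRB staining: ice-cold 70% acetone fixation, 0.4% SRB, Tris solubilisation, A540. IC50 from cancer lines, CC50 from MDCK, TI derived.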

Caski cancer cell = test: SRB anticancer assay, Caski cells; type: cell-based
Method in brief: as §1

[3] = SRB cytotoxicity assay, MDCK cells; type: cell-based, canine; conditions: dog
Method in brief: as §1

Structure (SMILES)	IC50 DPPH [1]	IC50 ABTS [2]	FRAP (10 μg/mL) (FRAP assay)	TI (therapeutic index) (Hela cancer cell; CC50 MDCK / IC50 Hela)	IC50 (Hela cancer cell; Homo sapiens, HeLa, 48 h, read-out: IC50 Hela)	TI (therapeutic index) (Caski cancer cell; CC50 MDCK / IC50 Caski)	IC50 (Caski cancer cell; Homo sapiens, Ca-Ski, 48 h, read-out: IC50 Caski)	CC50 at 48 h [3]	FRAP absorption value (FRAP assay; Fe3+ reducing power)
COc1ccc2cc3[n+](cc2c1OC)CCc1cc2c(cc1-3)OCO2 [Berberine]	33.16 ± 1.60 µg/mL	86.29 ± 2.11 µg/mL	0.001 ± 0.66	25.29	4.5 ± 0.08 µg/mL	20.17	5.64 ± 0.11 µg/mL	113.8 ± 0.51 µg/mL	–
O=C1O[C@H]([C@@H](O)CO)C(O)=C1O [Ascorbic acid]	10.75 ± 0.66 µg/mL (≈ 61 µM)	4.760 ± 0.05 µg/mL (≈ 27 µM)	2.140 ± 0.78	–	–	–	–	–	2.140 nm
